Measurements collected from several papers.

| Structure (SMILES) | tested on | test | test system | setting | measurement | result |
| --- | --- | --- | --- | --- | --- | --- |
| O=C1C=C2NCCc3c[nH]c(c32)C1=O | Plasmodium falciparum | parasite growth, SYBR Green | DD2 | blood stage | IC50 | 23700 nM |
| O=C(/C=C/c1cn(Cc2cn(-c3ccnc4cc(Cl)ccc34)nn2)c2ccccc12)c1ccc([N+](=O)[O-])cc1 | Plasmodium falciparum | parasite growth, SYBR Green | 3D7 | 5 µM, blood stage | inhibition | 3.86% |
| CNc1ncc2c(/C=C/C(=O)N3CCC(OC)CC3)nn(Cc3ccc(OC)cc3)c2n1 | FLO-1 | cell growth or viability, resazurin | – | 5 days | EC50 | 1130 nM |
| C=C(F)C(=O)N1CCN(c2nc(OC[C@@H]3CCCN3C)nc3c2CCN(c2cccc4cccc(Cl)c24)C3)C[C@@H]1CC#N | KYSE-410 | cell growth or viability, ATP luminescence | – | 3D culture | IC50 | 107 nM |
| Cn1cc2c3c1C(=O)C(NCCc1ccc(O)cc1)=CC3=[N+](C)CC2 | Plasmodium falciparum | parasite growth, SYBR Green | W2 | blood stage | IC50 | 394 nM |
| O=C(/C=C/c1cn(Cc2cn(-c3ccnc4cc(Cl)ccc34)nn2)c2ccccc12)c1ccc(F)cc1 | Plasmodium falciparum | parasite growth, SYBR Green | 3D7 | 5 µM, blood stage | inhibition | 15.8% |
| COCC(=O)N1CCCC(C(=O)NCc2nc(-c3ccccc3)cs2)C1 (racemic) | Plasmodium falciparum | parasite growth, SYBR Green | – | 72 h | EC50 | 150 nM |
| O=C(NO)c1ccc(CNc2nc3cccc(-c4ccc5c(c4)OCO5)n3n2)cc1 | COLO 205 | cell growth or viability, SRB | – | – | GI50 | 630 nM |
| O=C1C(NCCc2ccc(O)cc2)=CC2=NCCc3c[nH]c1c32 | Plasmodium falciparum | parasite growth, SYBR Green | DD2 | blood stage | IC50 | 291 nM |
| CC1CCN(C(=O)/C=C/c2nn(CC3CCCC3)c3ncnc(N)c23)CC1 | FLO-1 | cell growth or viability, resazurin | – | 5 days | EC50 | > 30000 nM |
| C=CC(=O)NC1CCN(c2ncc3ncnc(Nc4ccc(Oc5ccc6c(c5)ncn6C)c(C)c4)c3n2)CC1 | MDA-MB-453 | cell growth or viability | – | – | EC50 | 35.2 nM |
| O=C(/C=C/c1cn(Cc2cn(-c3ccnc4cc(Cl)ccc34)nn2)c2ccccc12)c1ccc(Cl)cc1Cl | Plasmodium falciparum | parasite growth, SYBR Green | 3D7 | 5 µM, blood stage | inhibition | 4.87% |
| CNc1ncc2c(/C=C/C(=O)N3CCC(OC)CC3)nn(CC3CCCO3)c2n1 (stereo not drawn) | FLO-1 | cell growth or viability, resazurin | – | 5 days | EC50 | > 30000 nM |
| COc1ccc(C(=O)/C=C/c2cn(Cc3cn(-c4ccnc5cc(Cl)ccc45)nn3)c3ccccc23)cc1OC | Plasmodium falciparum | parasite growth, SYBR Green | 3D7 | 5 µM, blood stage | inhibition | -4% |
| Nc1ncnc2c1c(/C=C/C(=O)N1CCC(O)CC1)nn2CC1CCCC1 | FLO-1 | cell growth or viability, resazurin | – | 5 days | EC50 | > 30000 nM |
